Source: ChEMBL document CHEMBL3352574, “Incorporation of triphenylphosphonium functionality improves the inhibitory properties of phenothiazine derivatives in Mycobacterium tuberculosis” (Bioorg Med Chem, 2014)
Converted amounts (≈) assume the structure as drawn. The source made the active and inactive calls. No cut-off for these calls is given here.

How the values were obtained:
[1] = tested on: Mycolicibacterium smegmatis; test: Antimicrobial activity against Mycobacterium smegmatis (MC2) 155 after 24 hrs by serial macrobroth dilution method; type: functional; settings: (MC2) 155, 24 h
In short: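 Serial macrobroth dilution, 128–0.5 μg/mL in LBT (LB + 0.05% Tween80). Log-phase mc²155 inoculated to final OD600 0.005, incubated 37°C at 200 rpm. Growth scored by eye after 24 h. No-compound and DMSO controls included. Figure data are the average of three biological replicates.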

[2] = tested on: Mycobacterium tuberculosis; test: Antimicrobial activity against Mycobacterium tuberculosis H37Ra after 5 days by serial macrobroth dilution method; type: functional, organism-based; settings: 120 h
In short: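 M. tuberculosis H37Ra in 7H9 with 0.5% glycerol, 10% ADC and 0.05% Tween80. Serial macrobroth dilution 128–0.5 μg/mL, log-phase inoculum to final OD600 0.005, 37°C, 200 rpm. Growth read visually at 5 days. No-compound and DMSO controls included. Three biological replicates averaged.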

[3] = tested on: Mycolicibacterium smegmatis; test: (§1) Inhibition of NDH2 in Mycobacterium smegmatis (MC2) 155 membranes assessed NADH oxidation relative to control
In short: (§2)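 M. smegmatis membranes at 50 μg/mL in 20 mM sodium phosphate pH 8.0 at 37°C, with compound (0–200 μM) preincubated 30 s. Reaction started with 200 μM NADH; A340 followed (ε 6.22 mM⁻¹cm⁻¹), activity in μmol NADH/min/mg. Data normalized to uninhibited activity, IC50 by log(inhibitor) vs response fit. Mean of three independent experiments.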

[4] = tested on: Mycolicibacterium smegmatis; test: Bactericidal activity against Mycobacterium smegmatis at 8.9 uM after 3 to 24 hrs by colony forming unit count method; type: functional, organism-based
In short: (§3)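 Cultures grown in LBT to OD600 ~0.5, then dosed at 8.9 μM per OD600, or CCCP at 500 μM; no-compound and DMSO controls. OD600 taken at 0, 3, 9 and 24 h. CFU at 0, 9 and 24 h: cells washed, diluted in PBS + 0.05% Tween80, spotted on LBT (Miles–Misra), counted after 3 days at 37°C (5–50 colonies). Three biological replicates.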

[5] = tested on: Mycolicibacterium smegmatis; test: Bactericidal activity against Mycobacterium smegmatis at 500 uM after 3 to 24 hrs by colony forming unit count method; type: functional, organism-based; in short: as §3
[6] = Inhibition of Mycobacterium tuberculosis NDH2
[7] = as §1; set-up: species or system Mycolicibacterium smegmatis; in short: as §2
[8] = tested on: Mycolicibacterium smegmatis; test: Inhibition of NDH2 in Mycobacterium smegmatis (MC2) 155 membrane assessed inhibition of oxygen consumption relative to control
In short: (§4)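 Clark-type O2 electrode, 2 mL mix at 37°C, calibrated to 220 nmol O2/mL with air-saturated 20 mM sodium phosphate pH 8.0. M. smegmatis membrane vesicles (French press, 100,000 × g pellet) driven by 10 mM NADH. Test range 0–80 μM; TPZ 0–200 μM. Controls: 80 μM comparators, DMSO, 200 μM KCN, no compound. Two-tailed t-test, p<0.05.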

[9] = tested on: Mycolicibacterium smegmatis; test: Bacteriostatic against Mycobacterium smegmatis at 4.8 ug/ml after 3 to 24 hrs by colony forming unit count method; type: functional, organism-based; in short: as §3
[10] = tested on: Mycolicibacterium smegmatis; test: Effect on NDH2 in Mycobacterium smegmatis (MC2) 155 membrane assessed increase in oxygen consumption relative to control; in short: as §4

Compound | MIC [1] | IC50 [2] | other results
c1ccc2c(c1)Nc1ccccc1S2 [PHENOTHIAZINE] | > 64 µg/mL | > 64 µg/mL | inhibition [3]: inactive; Activity [4]: inactive
CN(C)CCCN1c2ccccc2Sc2ccccc21 [PROMAZINE] | > 128 µg/mL | 128 µg/mL (≈ 450 µM) | –
N#CC(C#N)=NNc1cccc(Cl)c1 | – | – | Activity [5]: Active
C=C(C)[C@H]1Cc2c(ccc3c2O[C@@H]2COc4cc(OC)c(OC)cc4[C@@H]2C3=O)O1 | – | – | inhibition [3]: inactive
Clc1ccc2c(c1)N(CCC[P+](c1ccccc1)(c1ccccc1)c1ccccc1)c1ccccc1S2.[Cl-] | 6 µg/mL | 1 µg/mL | –
CC(CN1c2ccccc2Sc2ccccc21)N(C)C (stereo not drawn) [PROMETHAZINE] | – | – | MIC [2]: 20 µg/mL (≈ 70.3 µM)
CN1CCN(CCCN2c3ccccc3Sc3ccc(C(F)(F)F)cc32)CC1 [TRIFLUOPERAZINE] | 64 µg/mL (≈ 157 µM) | 8 µg/mL (≈ 19.6 µM) | IC50 [6]: 12 µM; IC50 [7]: 60.1 µM; INH [8]: 100 µM
[Cl-].c1ccc([P+](CCCN2c3ccccc3Sc3ccccc32)(c2ccccc2)c2ccccc2)cc1 | 4 µg/mL | – | Activity [9]: Active; IC50 [7]: 15.1 µM; INH [8]: 40 µM
FC(F)(F)c1ccc2c(c1)N(CCC[P+](c1ccccc1)(c1ccccc1)c1ccccc1)c1ccccc1S2.[Cl-] | 12 µg/mL | 1 µg/mL | –
CN(C)CCCN1c2ccccc2Sc2ccc(Cl)cc21 [CHLORPROMAZINE] | – | – | IC50 [6]: 10 µM; MIC [2]: 10 µg/mL (≈ 31.4 µM)
CCC[P+](c1ccccc1)(c1ccccc1)c1ccccc1.[Br-] | > 128 µg/mL | > 128 µg/mL | inhibition [3]: inactive; Activity [4]: inactive; Activity [10]: Active
FC(F)(F)c1ccc2c(c1)Nc1ccccc1S2 | > 64 µg/mL | > 64 µg/mL | –
Clc1ccc2c(c1)Nc1ccccc1S2 | > 64 µg/mL | > 64 µg/mL | –
